Assay results reported in ChEMBL document CHEMBL1134050, “Phenyl benzenesulfonamides are novel and selective 5-HT6 antagonists: identification of N-(2,5-dibromo-3-fluorophenyl)-4-methoxy-3-piperazin-1-ylbenzenesulfonamide (SB-357134)” (Bioorg Med Chem Lett, 2001).

Columns and labels:
[1] = target: 5-hydroxytryptamine receptor 6 (Homo sapiens, UniProt P50406); test: Binding affinity against human 5-hydroxytryptamine 6 receptor
[2] = organism: Rattus norvegicus; test: Blood: Brain distribution ratio is determined in rat; assay type: ADME, organism-based
Summary of the method: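 Rats received iv infusion for 8 h, and the brain:blood ratio was taken at steady state.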

[3] = Bioavailability was determined upon 10 mg/kg in 1% methylcellulose peroral administration in rats; assay type: ADME, organism-based; conditions: rat, in vivo, po
Summary of the method: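 Rats were given 10 mg/kg orally as a suspension in 1% methylcellulose (v/v) aq (n=3). Blood drug levels were determined by LC/MS/MS, and AUC/dose and bioavailability were derived from them.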

[4] = Plasma Clearance measured at steady-state following iv infusion at 0.6 mg/kg/h in rats; assay type: ADME, organism-based; design: route intravenous; conditions: rat, 0.6 mg/kg/h infusion
[5] = system: Rattus norvegicus; test: Pharmacokinetic property( plasma concentration) was determined upon 10 mg/kg in 1% methylcellulose peroral administration in rats; assay type: ADME, organism-based; design: dose 10 mg/kg, route oral; conditions: in vivo, po
[6] = target: 5-hydroxytryptamine receptor 1B (Homo sapiens, UniProt P28222); test: Compound was evaluated for binding affinity against human cloned 5-hydroxytryptamine 1B receptor in CHO cells using [3H]5-HT as the radioligand; assay type: cell-based
5-hydroxytryptamine receptor 1B, sequence (P28222 whole entry): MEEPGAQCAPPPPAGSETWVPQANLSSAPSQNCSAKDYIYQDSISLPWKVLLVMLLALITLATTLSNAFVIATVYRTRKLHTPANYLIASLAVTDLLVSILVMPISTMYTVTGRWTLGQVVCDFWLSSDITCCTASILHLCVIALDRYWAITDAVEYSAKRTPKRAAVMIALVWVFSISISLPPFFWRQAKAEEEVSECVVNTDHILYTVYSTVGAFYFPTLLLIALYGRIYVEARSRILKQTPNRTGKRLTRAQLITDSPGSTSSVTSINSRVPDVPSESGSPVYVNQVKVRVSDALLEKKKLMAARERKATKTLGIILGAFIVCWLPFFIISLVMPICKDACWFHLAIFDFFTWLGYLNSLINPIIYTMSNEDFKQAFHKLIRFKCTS
Summary of the method: (§1)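 Radioligand binding to human cloned receptors: 5-HT1A in HEK 293 cells with [3H]-8-OH-DPAT; 5-HT1B and 5-HT1E in CHO cells with [3H]-5-HT; 5-HT2B in HEK 293 cells with [3H]-5-HT; D2 and D3 in CHO cells with [125I]-iodosulpride. Values are the mean of at least two determinations, each within 0.2 log unit of the mean.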

[7] = target: 5-hydroxytryptamine receptor 1D (Homo sapiens, UniProt P28221); test: Compound was evaluated for binding affinity against human cloned 5-hydroxytryptamine 1D receptor in CHO cells using [3H]5-HT as the radioligand; assay type: cell-based
5-hydroxytryptamine receptor 1D, sequence (P28221 whole entry): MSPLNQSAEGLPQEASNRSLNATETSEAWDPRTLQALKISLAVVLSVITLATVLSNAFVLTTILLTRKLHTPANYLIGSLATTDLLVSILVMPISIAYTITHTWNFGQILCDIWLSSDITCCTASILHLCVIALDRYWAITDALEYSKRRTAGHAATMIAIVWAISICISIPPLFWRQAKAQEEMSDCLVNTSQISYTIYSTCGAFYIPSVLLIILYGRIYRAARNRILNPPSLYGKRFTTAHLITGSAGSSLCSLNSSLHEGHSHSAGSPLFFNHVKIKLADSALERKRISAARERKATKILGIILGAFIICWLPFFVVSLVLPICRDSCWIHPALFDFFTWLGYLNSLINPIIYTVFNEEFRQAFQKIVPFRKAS

[8] = target: 5-hydroxytryptamine receptor 1E (Homo sapiens, UniProt P28566); test: Compound was evaluated for binding affinity against human cloned 5-hydroxytryptamine 1E receptor in CHO cells using [3H]5-HT as the radioligand; assay type: cell-based; summary of the method: as §1
5-hydroxytryptamine receptor 1E, sequence (P28566 whole entry): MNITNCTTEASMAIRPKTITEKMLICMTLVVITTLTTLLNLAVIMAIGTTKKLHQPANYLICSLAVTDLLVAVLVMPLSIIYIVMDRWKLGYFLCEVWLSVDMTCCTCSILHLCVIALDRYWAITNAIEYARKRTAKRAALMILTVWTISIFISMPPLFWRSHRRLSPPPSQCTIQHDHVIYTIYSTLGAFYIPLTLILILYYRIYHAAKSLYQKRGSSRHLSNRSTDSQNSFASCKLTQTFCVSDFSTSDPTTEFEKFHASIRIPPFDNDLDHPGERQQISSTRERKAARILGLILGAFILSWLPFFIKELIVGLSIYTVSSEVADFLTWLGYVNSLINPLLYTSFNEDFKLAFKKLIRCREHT

[9] = target: 5-hydroxytryptamine receptor 2A (Homo sapiens, UniProt P28223); test: Compound was evaluated for binding affinity against human cloned 5-hydroxytryptamine 2A receptor in HEK 293 cells using [3H]ketanserin as the radioligand; assay type: cell-based, HEK293
5-hydroxytryptamine receptor 2A, sequence (P28223 whole entry): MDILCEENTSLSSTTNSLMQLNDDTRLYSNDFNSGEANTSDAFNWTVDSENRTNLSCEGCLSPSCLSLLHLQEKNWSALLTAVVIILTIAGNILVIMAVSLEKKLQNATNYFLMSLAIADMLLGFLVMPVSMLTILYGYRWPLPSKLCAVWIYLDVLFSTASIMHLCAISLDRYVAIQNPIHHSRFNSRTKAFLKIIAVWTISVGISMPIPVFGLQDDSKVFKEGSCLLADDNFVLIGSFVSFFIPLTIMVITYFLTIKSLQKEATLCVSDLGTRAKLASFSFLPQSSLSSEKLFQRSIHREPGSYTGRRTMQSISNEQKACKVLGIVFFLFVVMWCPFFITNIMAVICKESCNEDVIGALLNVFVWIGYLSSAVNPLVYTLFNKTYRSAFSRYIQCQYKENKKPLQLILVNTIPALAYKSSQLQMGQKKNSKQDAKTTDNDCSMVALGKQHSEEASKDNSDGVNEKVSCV

[10] = target: T1, 5-hydroxytryptamine receptor 1F (Homo sapiens, UniProt P30939); test: Compound was evaluated for binding affinity against human cloned 5-hydroxytryptamine 1F receptor in CHO cells using [3H]-5-HT as the radioligand; assay type: cell-based
T1 sequence (P30939 whole entry): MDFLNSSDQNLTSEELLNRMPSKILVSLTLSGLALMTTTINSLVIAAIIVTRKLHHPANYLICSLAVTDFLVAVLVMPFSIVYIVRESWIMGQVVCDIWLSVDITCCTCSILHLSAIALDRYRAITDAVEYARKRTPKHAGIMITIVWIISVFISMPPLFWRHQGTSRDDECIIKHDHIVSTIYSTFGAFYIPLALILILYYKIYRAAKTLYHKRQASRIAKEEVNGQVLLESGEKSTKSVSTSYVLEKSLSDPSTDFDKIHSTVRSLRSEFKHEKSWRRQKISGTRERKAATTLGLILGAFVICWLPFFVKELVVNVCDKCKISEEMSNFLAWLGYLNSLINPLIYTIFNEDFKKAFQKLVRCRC

[11] = target: T2, 5-hydroxytryptamine receptor 2C (Homo sapiens, UniProt P28335); test: Compound was evaluated for binding affinity against human cloned 5-hydroxytryptamine 2C receptor in HEK 293 cells using [3H]mesulergine as the radioligand; assay type: cell-based, HEK293
T2 sequence (P28335 whole entry): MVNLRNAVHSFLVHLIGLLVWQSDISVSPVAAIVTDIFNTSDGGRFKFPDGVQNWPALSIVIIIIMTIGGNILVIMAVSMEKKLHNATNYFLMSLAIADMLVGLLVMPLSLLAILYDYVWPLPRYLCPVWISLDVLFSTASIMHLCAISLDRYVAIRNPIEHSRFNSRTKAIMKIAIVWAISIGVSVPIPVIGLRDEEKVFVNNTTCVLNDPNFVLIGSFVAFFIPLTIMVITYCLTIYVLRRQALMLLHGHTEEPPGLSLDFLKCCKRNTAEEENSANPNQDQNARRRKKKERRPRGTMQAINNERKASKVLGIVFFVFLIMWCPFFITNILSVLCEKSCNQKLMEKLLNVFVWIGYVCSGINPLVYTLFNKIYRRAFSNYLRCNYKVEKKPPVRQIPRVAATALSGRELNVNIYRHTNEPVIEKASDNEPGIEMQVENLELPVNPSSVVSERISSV

[12] = target: 5-hydroxytryptamine receptor 2B (Homo sapiens, UniProt P41595); test: Compound was evaluated for binding affinity against human cloned 5-HT2B receptor in HEK 293 cells using [3H]5-HT as the radioligand; assay type: cell-based, HEK293; summary of the method: as §1
5-hydroxytryptamine receptor 2B, sequence (P41595 whole entry): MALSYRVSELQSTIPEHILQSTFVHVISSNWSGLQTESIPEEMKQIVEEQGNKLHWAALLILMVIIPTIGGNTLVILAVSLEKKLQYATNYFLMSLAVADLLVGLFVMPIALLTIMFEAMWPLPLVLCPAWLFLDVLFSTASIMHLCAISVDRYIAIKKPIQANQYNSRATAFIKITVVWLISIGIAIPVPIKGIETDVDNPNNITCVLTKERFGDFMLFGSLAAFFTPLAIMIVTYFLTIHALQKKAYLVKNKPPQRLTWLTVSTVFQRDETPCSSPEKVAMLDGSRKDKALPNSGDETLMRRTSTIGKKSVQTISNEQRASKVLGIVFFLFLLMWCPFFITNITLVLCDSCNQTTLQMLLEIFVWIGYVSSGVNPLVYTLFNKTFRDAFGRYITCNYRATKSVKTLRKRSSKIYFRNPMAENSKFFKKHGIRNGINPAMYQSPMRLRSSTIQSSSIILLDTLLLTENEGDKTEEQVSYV

[13] = target: 5-hydroxytryptamine receptor 4 (Homo sapiens, UniProt Q13639); test: Compound was evaluated for the binding affinity against human cloned 5-hydroxytryptamine 4 receptor in HeLa cells using [3H]-LSD as the radioligand; assay type: cell-based
5-hydroxytryptamine receptor 4, sequence (Q13639 whole entry): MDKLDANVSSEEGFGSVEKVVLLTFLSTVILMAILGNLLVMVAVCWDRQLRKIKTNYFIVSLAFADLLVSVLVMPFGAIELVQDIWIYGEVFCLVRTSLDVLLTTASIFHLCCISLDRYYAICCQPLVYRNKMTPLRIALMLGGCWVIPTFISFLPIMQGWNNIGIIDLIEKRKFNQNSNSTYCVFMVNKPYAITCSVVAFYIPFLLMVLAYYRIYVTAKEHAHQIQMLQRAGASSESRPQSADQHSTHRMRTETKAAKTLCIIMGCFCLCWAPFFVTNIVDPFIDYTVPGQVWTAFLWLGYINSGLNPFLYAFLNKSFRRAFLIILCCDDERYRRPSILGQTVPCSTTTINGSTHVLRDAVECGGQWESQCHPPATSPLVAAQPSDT

[14] = target: 5-hydroxytryptamine receptor 7 (Homo sapiens, UniProt P34969); test: Displacement of [3H]-5-CT from human 5-hydroxytryptamine 7 receptor expressed in HEK-293 cells; assay type: cell-based, HEK293
5-hydroxytryptamine receptor 7, sequence (P34969 whole entry): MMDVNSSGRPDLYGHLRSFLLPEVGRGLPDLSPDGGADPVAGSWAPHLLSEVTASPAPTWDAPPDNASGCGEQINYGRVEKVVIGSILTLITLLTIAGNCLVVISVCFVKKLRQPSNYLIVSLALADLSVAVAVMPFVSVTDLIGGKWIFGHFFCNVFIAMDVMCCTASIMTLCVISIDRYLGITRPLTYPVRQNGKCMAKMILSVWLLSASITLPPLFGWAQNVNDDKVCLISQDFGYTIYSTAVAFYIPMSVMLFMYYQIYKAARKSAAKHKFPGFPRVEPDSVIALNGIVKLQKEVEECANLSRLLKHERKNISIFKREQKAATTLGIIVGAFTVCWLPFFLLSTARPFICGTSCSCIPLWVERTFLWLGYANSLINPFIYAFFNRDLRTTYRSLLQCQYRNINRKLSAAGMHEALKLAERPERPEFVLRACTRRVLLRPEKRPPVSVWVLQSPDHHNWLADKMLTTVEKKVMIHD

[15] = target: T3, Alpha-1B adrenergic receptor (Homo sapiens, UniProt P35368); test: Compound was evaluated for binding affinity against Alpha-1B adrenergic receptor
T3 sequence (P35368 whole entry): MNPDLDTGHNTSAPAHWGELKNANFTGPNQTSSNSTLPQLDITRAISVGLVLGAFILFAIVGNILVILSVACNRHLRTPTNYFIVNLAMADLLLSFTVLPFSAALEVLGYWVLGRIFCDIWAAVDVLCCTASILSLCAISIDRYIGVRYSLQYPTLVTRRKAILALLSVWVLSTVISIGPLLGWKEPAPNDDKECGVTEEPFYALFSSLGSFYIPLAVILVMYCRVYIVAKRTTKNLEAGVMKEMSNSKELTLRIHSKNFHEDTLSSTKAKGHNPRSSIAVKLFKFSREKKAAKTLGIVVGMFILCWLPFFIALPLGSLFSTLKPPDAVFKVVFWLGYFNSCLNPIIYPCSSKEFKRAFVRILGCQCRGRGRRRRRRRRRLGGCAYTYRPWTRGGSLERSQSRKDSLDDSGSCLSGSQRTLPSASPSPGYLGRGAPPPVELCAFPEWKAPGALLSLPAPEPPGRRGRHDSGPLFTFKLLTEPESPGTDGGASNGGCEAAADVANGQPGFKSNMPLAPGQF

[16] = target: D(3) dopamine receptor (Homo sapiens, UniProt P35462); test: Compound was evaluated for binding affinity against Dopamine receptor D3 in CHO cells using [125I]iodosulpiride as the radioligand; assay type: cell-based; summary of the method: as §1
D(3) dopamine receptor, sequence (P35462 whole entry): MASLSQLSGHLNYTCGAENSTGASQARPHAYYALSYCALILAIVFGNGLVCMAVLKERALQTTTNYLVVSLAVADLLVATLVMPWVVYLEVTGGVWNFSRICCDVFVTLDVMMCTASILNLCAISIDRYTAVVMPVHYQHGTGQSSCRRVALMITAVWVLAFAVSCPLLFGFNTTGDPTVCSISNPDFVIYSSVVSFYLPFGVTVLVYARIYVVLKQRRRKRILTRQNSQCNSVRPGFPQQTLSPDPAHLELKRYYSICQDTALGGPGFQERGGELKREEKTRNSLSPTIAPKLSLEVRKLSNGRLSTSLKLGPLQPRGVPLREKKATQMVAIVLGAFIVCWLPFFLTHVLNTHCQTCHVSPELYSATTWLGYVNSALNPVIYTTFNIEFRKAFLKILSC

[17] = target: D(2) dopamine receptor (Homo sapiens, UniProt P14416); test: Compound was evaluated for binding affinity against Dopamine receptor D2 in CHO cells using [125I]iodosulpiride as the radioligand; assay type: cell-based; summary of the method: as §1
D(2) dopamine receptor, sequence (P14416 whole entry): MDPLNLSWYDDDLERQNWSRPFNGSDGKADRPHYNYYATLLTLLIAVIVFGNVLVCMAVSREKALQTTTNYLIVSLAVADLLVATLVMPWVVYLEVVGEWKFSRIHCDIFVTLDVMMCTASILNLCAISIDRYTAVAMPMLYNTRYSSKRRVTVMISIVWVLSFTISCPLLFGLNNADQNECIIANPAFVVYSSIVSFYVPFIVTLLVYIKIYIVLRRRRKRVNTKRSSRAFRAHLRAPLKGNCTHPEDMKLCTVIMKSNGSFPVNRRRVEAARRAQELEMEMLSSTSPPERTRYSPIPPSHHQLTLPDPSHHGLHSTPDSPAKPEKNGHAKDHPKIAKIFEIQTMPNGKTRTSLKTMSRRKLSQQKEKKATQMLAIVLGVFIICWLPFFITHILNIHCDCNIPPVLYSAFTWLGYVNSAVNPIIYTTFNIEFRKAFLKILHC

[18] = target: T4, 5-hydroxytryptamine receptor 1A (Homo sapiens, UniProt P08908); test: Compound was evaluated for binding affinity against human cloned 5-hydroxytryptamine 1A receptor in HEK 293 cells using [3H]8-OH-DPAT as the radioligand; assay type: cell-based, HEK293; summary of the method: as §1
T4 sequence (P08908 whole entry): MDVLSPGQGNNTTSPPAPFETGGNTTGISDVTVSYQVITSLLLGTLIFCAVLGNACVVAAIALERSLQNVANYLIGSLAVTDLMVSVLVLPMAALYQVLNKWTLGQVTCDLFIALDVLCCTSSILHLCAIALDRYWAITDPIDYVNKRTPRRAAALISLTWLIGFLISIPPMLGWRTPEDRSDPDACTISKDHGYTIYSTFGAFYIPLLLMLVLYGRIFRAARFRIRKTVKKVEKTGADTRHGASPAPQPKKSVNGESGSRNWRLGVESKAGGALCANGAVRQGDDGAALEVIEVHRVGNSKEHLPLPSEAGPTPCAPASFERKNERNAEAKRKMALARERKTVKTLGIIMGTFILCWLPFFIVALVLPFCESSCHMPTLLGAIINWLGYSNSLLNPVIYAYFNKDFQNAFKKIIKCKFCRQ

[19] = Bioavailability in rat (dose 10 mg/kg in 10% Encapsin and 2% DMSO p.o.); conditions: in vivo, po

5-hydroxytryptamine receptor 6, sequence (P50406 whole entry): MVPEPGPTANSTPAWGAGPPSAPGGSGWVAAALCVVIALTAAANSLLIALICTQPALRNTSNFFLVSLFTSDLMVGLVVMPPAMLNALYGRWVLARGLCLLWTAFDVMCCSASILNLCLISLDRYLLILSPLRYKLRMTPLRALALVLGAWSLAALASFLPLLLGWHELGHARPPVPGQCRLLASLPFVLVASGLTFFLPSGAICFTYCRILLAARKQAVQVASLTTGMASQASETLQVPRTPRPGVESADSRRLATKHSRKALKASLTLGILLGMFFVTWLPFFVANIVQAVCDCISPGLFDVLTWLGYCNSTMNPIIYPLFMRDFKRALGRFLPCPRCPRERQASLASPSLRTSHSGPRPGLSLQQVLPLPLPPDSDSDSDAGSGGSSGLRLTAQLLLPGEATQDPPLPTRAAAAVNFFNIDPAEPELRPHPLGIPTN

COc1ccc(S(=O)(=O)Nc2cc(Cl)cc(Cl)c2)cc1N1CCNCC1
Ki [1]: 0.000631 µM
Distribution ratio [2]: 0.02
bioavailability [3]: 51%
clearance [4]: 4 mL/min/kg
AUC [5]: 450 uM min uM-1

COc1ccc(S(=O)(=O)Nc2cc(Br)cc(F)c2Br)cc1N1CCNCC1
Ki [6]: > 3.98 µM
Ki [7]: > 3.98 µM
Ki [8]: > 10 µM
Ki [9]: > 7.94 µM
Ki [10]: > 10 µM
Ki [11]: > 5.01 µM
Ki [12]: > 3.98 µM
Ki [13]: > 5.01 µM
Ki [14]: > 10 µM
clearance [4]: 14 mL/min/kg
Ki [15]: > 7.94 µM
Ki [16]: > 5.01 µM
Ki [17]: > 5.01 µM
Ki [18]: > 6.31 µM
bioavailability [19]: 65%
